Assay outcomes from PubChem.
Rows were chosen to be rich in hits. Some 2% of all compounds tested hit in one or more screens of this group.
FN deposit inh: inhibitors of fibronectin matrix deposition, primary screen, AH1F cells, Alexa488-fibronectin fluorescence, plate reader | AID 743247, 2014 | AH1F fibroblasts, overnight | inhibition, % at 12.6 µM | 350,000 tested, 0.086% active;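 active = mean inhibition across replicates of 30% or more, regardless of how many single replicates reach that level; inconclusive = mean under 30% yet at least half of replicates reach 30%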;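 note: positive control wells lacked labelled fibronectin entirely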
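Material: AH1F fibroblasts assembling fluorescent fibronectin matrix; amount: 10000 AH1F cells/well; medium: DMEM, 2% serum; reagent: Alexa488-fibronectin, 24 nM final in well; dosing: single compound dose, delivered by pin transfer; incubation: 1 h adhesion, overnight exposure; detection: fluorescence after three HBSS washes, excitation 485 nm, emission 525 nm; measure: fibronectin deposition inhibition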
Casp6 inh: human caspase-6 inhibitors, primary screen, biochemical, VEID-R110 fluorescence, single point, set 2; P55212; purified caspase-6, Z-VEID-R110 cleavage fluorescence; inhibition, % at 12.5 µM; 350,000 tested, 0.53% active; AID 686996, 2013;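 active = mean inhibition across replicates at least about 35%, with every replicate also reaching that limit, limit read from the data; inconclusive = only one of the two criteria met; inactive = neither criterion met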;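 note: 0% = median of neutral control wells and 100% = no fluorescence left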
Target sequence (P55212 24-179 limits assumed): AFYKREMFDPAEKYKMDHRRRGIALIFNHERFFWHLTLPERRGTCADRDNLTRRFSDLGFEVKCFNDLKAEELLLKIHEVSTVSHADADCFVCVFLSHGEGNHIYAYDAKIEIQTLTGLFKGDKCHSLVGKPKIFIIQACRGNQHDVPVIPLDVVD
Target sequence (P55212 194-293 limits assumed): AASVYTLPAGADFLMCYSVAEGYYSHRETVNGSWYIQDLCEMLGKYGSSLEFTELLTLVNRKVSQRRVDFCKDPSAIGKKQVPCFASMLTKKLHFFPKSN
XiGFP reactiv: activators of inactive X chromosome reactivation, primary screen, imaging, XiGFP fibroblasts, GFP high-content imaging, set 2. XiGFP mouse fibroblasts, % GFP-positive cells imaging, 3 d; cells co-treated with 5-aza-dC sensitizer; scaled so ellipticine positive control = 100%. AID 743238, 2013. activation, % at 7.58 µM. 360,000 tested, 0.055% active;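 active = mean normalized replicate activation at least 10% and every replicate at or above 10%; inconclusive = only one of the two criteria met; inactive = mean below 10% and not all replicates reach 10%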;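 note: 0% = median of on-plate neutral control wells and 100% = ellipticine 6 µM median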
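Assay system – SV40-immortalized XiGFP fibroblast cells, line 68-5-11 · Buffer or medium – DMEM supplemented with 5-aza-dC as sensitizing agent · Dosing – one concentration, pinned · Benchmarks – positive control ellipticine, 6 µM final · Times – 3 days compound exposure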
DENV2 CPE rescue: inhibitors of DENV2 cytopathic effect, primary screen, cell-based, plate reader, single concentration | DENV2-infected cells, cytopathic effect rescue | CPE inhibition, % at 9.99 µM | 350,000 tested, 1.7% active; in the data active = CPE inhibition above about 20%, passing the limit was not always enough; inconclusive = no clear call, values can overlap the other calls; tested in BHK-21 cells;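 note: 0% = median of neutral control wells and 100% = median of positive control wells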
CaV13 FRET inh: Disruptors of the CACNA1D IQ motif to Ca2+-dependent inactivation inhibitor domain association, primary screening, Förster resonance energy transfer in intact living … | 340,000 tested, 0.098% active | inhibition, % at 12.3 µM | HEK cells, CFP/YFP FRET ICDI-IQ, plate reader, 10 min; percent FRET-ratio fall versus neutral wells | AID 743397;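 active = mean replicate inhibition of at least 30% and at least 1% of replicates passing that level; inconclusive = only one of the two criteria is met; inactive = neither criterion is met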;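 note: 0% = median of the neutral control wells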
* hit, by the source's call; u = inconclusive; x = no result shown; ! = a repeat was not active.

SMILES	FN deposit inh	Casp6 inh	XiGFP reactiv	DENV2 CPE rescue	CaV13 FRET inh
O=C(CCN1C(=O)NC2(CCCC2)C1=O)Nc1cccc(S(=O)(=O)N2CCOCC2)c1	3.8	42.2*	0.4	7.8	-1.6
C/C=C/c1ccc([C@H]2[C@@H](CO)N(Cc3cncnc3)C23CN(C(=O)CC)C3)cc1	x	-1.5	0.1	0.4	x
NC(=O)C1CCN(c2nc(-c3ccccc3Br)cs2)CC1	-0.6	x	0.0	80.4*	-4.2
C=CCC[C@@H](Cc1ccc(F)cc1)C(=O)OC[C@H](Cc1c[nH]c2ccccc12)NC(=O)[C@@H](CC=C)CC(=O)N[C@H](CO)Cc1ccccc1	9.2	3.0	0.0	u	-11.4
COCC(=O)Nc1ccc2c(c1)[C@H]1C[C@H](CC(=O)N3CCCCC3)O[C@@H](CO)[C@H]1O2	6.7	x	0.0	2.3	x
CCOC(=O)c1c(NC(=O)/C=C/C(=O)O)sc(C)c1-c1ccc(C(C)(C)C)cc1	5.3	42.3*	0.0	1.2	4.3
O=C(C[C@@H]1CC[C@H]2[C@@H](COC[C@@H](O)CN2C(=O)C2CCCC2)O1)NCc1ccncc1	7.5	-0.9	0.2	-5.2	x
C[C@H](NC(=O)[C@H]1[C@H](CO)[C@H]2Cn3c(cccc3=O)[C@H]2N1Cc1cccnc1)c1ccccc1	x	-0.5	0.0	-6.3	x
C[C@@H]1CN([C@H](C)CO)C(=O)c2cccc(NC(=O)C3CCOCC3)c2O[C@H]1CN(C)Cc1ccc(Oc2ccccc2)cc1	x	3.3	0.1	24.7*	x
CCCCC[C@H](C)N1C[C@@H](COCc2ccccc2)Oc2cc(N3CC[C@H](N(C)C)C3)ccc2S1(=O)=O	-1.2	-10.1	0.1	61.0*	-9.3
C/C=C/c1ccc(C2[C@H]3CNC[C@@H]2N3S(=O)(=O)c2ccccc2C)cc1 (stereo partly drawn)	-5.0	-3.8	0.1	20.4*!	x
C[C@@H]1CN([C@@H](C)CO)C(=O)Cc2cc(NC(=O)Nc3cccc4ccccc34)ccc2O[C@@H]1CN(C)S(C)(=O)=O	-3.0	-1.5	0.6	65.7*!	-9.4
COc1ccc(S(=O)(=O)NC[C@@H]2CC[C@H]3[C@H](CN3Cc3cc(F)ccc3F)O2)cc1	x	-1.3	x	-11.2	x
O=C1N[C@H](Cc2ccccc2)COCc2cnnn2CC[C@H]1Cc1cccc(F)c1	-1.9	x	0.3	x	x
Cc1cc(C(=O)Nc2ccc3c(c2)C(=O)N(C)[C@H]2CC[C@@H](CC(=O)N[C@@H](C)c4ccccc4)O[C@H]2CO3)no1	-2.8	-1.5	0.1	97.1*	x
O=C1NC[C@@H](CCCCN2C[C@H](Cc3ccc(O)cc3)N(CC3CCCCC3)C(=O)C2=O)N(CCC2CCCCC2)C1=O	-8.9	1.3	0.4	58.8*	-3.1
Cc1noc(C)c1NC(=O)N(C)C[C@@H]1OCCCC[C@@H](C)Oc2ccc(NC(=O)Nc3cccc4ccccc34)cc2C(=O)N([C@@H](C)CO)C[C@@H]1C	x	0.5	x	37.6*	x
O=C(C[C@H]1CC[C@@H]2[C@H](COC[C@@H](O)CN2CC2CCCCC2)O1)NCC1CC1	1.6	1.5	0.0	10.6	x
CO[C@@H]1CN(C)C(=O)c2ccc(NS(C)(=O)=O)cc2OC[C@@H](C)N(Cc2ccccc2)C[C@@H]1C	x	-0.6	0.7	4.6	x
C[C@H]1CN([C@@H](C)CO)C(=O)c2cccc(NC(=O)C3CCOCC3)c2O[C@@H]1CN(C)S(=O)(=O)c1ccccc1	x	0.9	0.0	-2.4	x
CCCC#Cc1ccc([C@@H]2[C@@H](CO)N3C(=O)CN(C(=O)Nc4ccc(F)cc4)C[C@H]23)cc1	x	-0.7	0.5	36.1*	x
Cc1c(NC(=O)c2cccc(NC(=O)Cc3ccc(Cl)cc3)c2)c(=O)n(-c2ccccc2)n1C	-1.1	-0.1	0.0	-5.5	-2.5
CC(C)CC#Cc1ccc2c(c1)O[C@@H](CN(C)S(=O)(=O)c1cccc(F)c1)[C@H](C)CN([C@@H](C)CO)S2(=O)=O	x	1.6	-1.3	-3.5	x
C[C@H](NC(=O)N(C)C[C@H]1OCc2ccccc2-c2ccccc2C(=O)N([C@H](C)CO)C[C@@H]1C)c1ccccc1	-10.1	x	0.5	x	x
CCOC(=O)N1CCC(NS(=O)(=O)c2ccc(C#N)cc2)CC1	-3.0	0.2	0.0	46.8*	-3.4
SMILES	FN deposit inh	Casp6 inh	XiGFP reactiv	DENV2 CPE rescue	CaV13 FRET inh
Cc1noc(C)c1NC(=O)Nc1ccc2c(c1)C(=O)N([C@H](C)CO)C[C@H](C)[C@H](CN(C)C(=O)NC1CCCCC1)OCCCC[C@@H](C)O2	-2.5	-0.2	-0.1	30.8*!	-6.9
COc1ccc(C(c2c(NC(=O)c3ccco3)sc(C)c2C)N2CCOCC2)cc1 (stereo not drawn)	-14.4	55.4*	0.0	1.6	-5.9
CC1CCN(C(=O)Cn2cc(C(F)(F)F)ccc2=O)c2ccccc2S1 (stereo not drawn)	3.6	69.6*	0.1	18.6	-15.4
O=C(N/N=C/c1cc(Br)c(O)c(Br)c1O)c1cccnc1	-0.7	40.2*	0.1	0.3	-6.0
CCCC#Cc1ccc([C@H]2[C@H](CO)N3C(=O)CN(C(=O)Nc4ccc(F)cc4)C[C@@H]23)cc1	x	-0.9	0.4	-2.1	x
O=C(Cc1cccc(NC(=O)C2CCN(C(=O)C3CCCC3)CC2)c1)Nc1cccc(C(=O)N2CCCC2)c1	-30.5	2.4	0.0	-12.9	-11.1
COc1ccc(-n2c(SCC(=O)O)nc3sc4c(c3c2=O)CCCC4)cc1	-8.9	2.4	0.0	1.1	-2.2
CC(C)C(=O)N1CCN(c2ccc(NC(=O)c3ccc([N+](=O)[O-])o3)cc2Cl)CC1	36.6*	0.8	0.0	-2.7	-1.5
CC(=O)Nc1ccc2c(c1)C(=O)N(C)C[C@@H](C)[C@@H](CN(C)C(=O)NC(C)C)O2	-12.0	x	0.2	x	x
C[C@H]1CCCCO[C@H](CN(C)S(=O)(=O)c2ccc(F)cc2)[C@@H](C)CN([C@@H](C)CO)C(=O)c2cc(NC(=O)Nc3ccc(C(F)(F)F)cc3)ccc2O1	-12.6	-0.3	-0.1	7.8	x
O=C(CC1CC1)N1CC(=O)N2[C@H](CO)[C@@H](c3ccc(C#Cc4ccc(F)cc4)cc3)[C@H]2C1	x	6.1	0.4	0.7	x
CCCCC[C@@H](C)N1C[C@@H](COCc2ccccc2)Oc2cc(N3CC[C@H](N(C)C)C3)ccc2S1(=O)=O	x	-7.0	0.1	-7.6	-7.5
